Assay outcomes as filed in PubChem.
The list is not random: actives were taken first. Their share in the collection is about 8.9%.
bCat nuc transl – beta-catenin nuclear translocation modulation; HeLa beta-catenin nuclear translocation, immunofluorescence imaging; nuclear translocation activity, % at 5 µM; 0.3% of 190,000 active; AID 1665;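 active means nuclear translocation activity above 50% at 5 µM, with a well cell count of 50 or more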;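 further: per-cell ratio of nuclear to cytoplasmic median beta-catenin stain intensity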
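Read-out: Nuclear/cytoplasmic beta-catenin signal ratio, % activation | Assay system: Human HeLa cell line | Times: 24 h compound exposure at 37°C, 5% CO2 | Signal: Fluorescence imaging of beta-catenin antibody stain plus DAPI | Dosing: 5 µM primary, 0.02–20 µM confirmation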
Lmaj promast – inhibitors of Leishmania major promastigote growth | AID 1063 | 9% of 200,000 active | Leishmania major promastigotes, resazurin fluorescence viability | inhibition, % at 10 µM; in the data active means inhibition above about 50%;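 further: promastigotes grown with compound for 44 hours at 28 °C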
MT stabilizer – microtubule stabilization, imaging screen; HeLa tubulin immunostaining HCS, 24 h; share of cells brighter than vehicle mean+2SD; % tubulin-high responders, % at 10 µM; 0.83% of 200,000 active; AID 2205;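 active means plate Z-score above 3 for both tubulin-high and condensed-nucleus cell shares, with cell loss under 80%, at 10 µM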;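 further: anti alpha tubulin signal scored within the nucleus-defined area of each cell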
Dynein transport – blocks dynein driven cargo transport along microtubules | 3617.4 mouse cells, GR-EGFP nuclear translocation imaging; test concentration mostly 20 µM; stimulated with dexamethasone, 1 µM; stronger effect = lower value | z-score, hits read low | 0.47% of 220,000 active | AID 1381;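 active means plate z-score of nuclear minus cytoplasmic receptor signal below a set negative limit, without overly bright fluorescence or cell loss, cut at about -3.5 in these data, passing the limit was not always enough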;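 further: z-score of nuclear minus cytoplasmic ring GR-EGFP intensity difference per well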
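Buffer or medium – tet-free medium with charcoal-stripped serum · Signal – automated 10x imaging of fixed Hoechst-stained cells · Also added – dexamethasone agonist, 1.0 µM final, for 30 min · Incubation – induction 48 h, compound 1 h, agonist 30 min · Read-out – GR-EGFP nuclear translocation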
HSV replic up – HSV replication enhancement; HSV replication augmentation in cells, fold increase; maximum fold increase; 0.005% of 220,000 active; AID 1956; in the data active means maximum fold increase above about 1.5; tested in PC3 cells
Each line names hits and unclear results; the compound was inactive in the other large screens.

CCCCOC(=O)C1[C@H]2C(=O)N(c3ccccc3CC)C[C@]23C=C[C@H]1O3 (some centres undefined)	none
O=C(CNC(=O)c1ccccc1)OCc1cccc(Br)c1	none
CN(C)c1ccc(-c2noc(C3CCN(C(=O)Nc4ccc(Cl)cc4)CC3)n2)cc1	none (no result: Lmaj promast, MT stabilizer)
Cc1cccc(-c2nc3cc(NC(=O)C4CCCO4)ccc3o2)c1 (centres undefined)	Lmaj promast 74.9
CNc1ccccc1C(C)(C)c1cc(C)[nH]n1	none
Cc1ccc(CN2CCN(/N=C/c3cc(Br)cc(Br)c3O)CC2)cc1	Lmaj promast 51
O=C(NC1CCCCC1)NC1CCN(S(=O)(=O)Cc2ccccc2)CC1	none
CCN(Cc1ccccc1)S(=O)(=O)c1cc(C(=O)NC(C)C2CC3CCC2C3)ccc1OC (centres undefined)	Lmaj promast 84 (no result: HSV replic up)
COc1cccc(-c2cc(=O)c3cc(NC(=O)c4ccc(N(C)C)cc4)ccc3[nH]2)c1	bCat nuc transl 87.8
Cc1cc(C)nc(NC(=NCc2ccc3c(c2)OCO3)NC(=O)Nc2ccccc2)n1	none
N#Cc1cc(-c2ccccc2)nc(NN)n1	none (no result: Lmaj promast, MT stabilizer)
O=C(c1ccc(F)cc1)N1CCN(c2ccc([N+](=O)[O-])c(N3CCCCC3)c2)CC1	none
COc1ccc(/C=N/NC(=O)CCn2c3ccccc3c3ccccc32)cc1O	bCat nuc transl 52.9, MT stabilizer 18.5
Cc1ccc(C(C)n2cc(C(=O)NCCN3CCN(C)CC3)nn2)cc1 (centres undefined)	Lmaj promast 92
O=S(=O)(c1ccc(-c2csc(Nc3ccc(F)cc3)n2)cc1)N1CCCC1	Lmaj promast 64 (no result: bCat nuc transl)
Cc1ccc2c(c1)c1c3n2CCCN(Cc2ccccc2)C3CCC1 (centres undefined)	none
CN(C)c1nnnn1-c1ccc(Oc2ncc(C(F)(F)F)cc2Cl)cc1	none
O=C1NCCN1Cc1ccccc1	none
O=C(N/N=C/c1c[nH]c2ccccc12)c1cc(-c2cccc3ccccc23)n[nH]1	MT stabilizer 27
CC(NC(=O)c1ccccc1)c1nc2ccccc2n1Cc1ccc(C#N)cc1 (centres undefined)	none
CC(NC(=O)NC1CCCCC1)C(c1cccs1)N1CCN(Cc2ccccc2)CC1 (centres undefined)	none
COc1ccc(CN2CCc3ccccc3C2)c(OC)c1	none (no result: Lmaj promast, MT stabilizer)
CCNC1=C(Cl)C(=O)c2ccccc2C1=O	none (no result: bCat nuc transl)
CC(C)c1ccc(/C=C(\c2nc3ccccc3[nH]2)S(=O)(=O)c2ccccc2)cc1	Lmaj promast 100.4, MT stabilizer 27.4
CCOC(=O)c1c(C)oc2cc(Br)c(OC)cc12	none
COc1cc(/C=C2\CC/C(=C\c3cc(OC)c(O)c(OC)c3)C2=O)cc(OC)c1O	Lmaj promast 58
CC(C)(C)c1ccc(C2=CC(c3ccccc3F)n3ncnc3N2)cc1 (centres undefined)	none (no result: bCat nuc transl, Lmaj promast, MT stabilizer, Dynein transport)
Cc1ccc(Cl)cc1NC1=C/C(=N\S(=O)(=O)c2cccs2)c2ccccc2C1=O	Lmaj promast 100, MT stabilizer 33 (no result: bCat nuc transl)
Cc1ccc(S(=O)(=O)N(Cc2ccc(Cl)cc2)c2ccccc2C(=O)NCc2ccco2)cc1	Lmaj promast 58.1
CCOC(=O)c1sc(NC(=O)Nc2ccccc2)cc1C	Lmaj promast 92.4 (no result: bCat nuc transl)
Cc1noc(C)c1COC(=O)c1cc(C)n(-c2ccccc2)c1C	Lmaj promast 79
Cn1c(=O)cc(NCCc2ccccc2)[nH]c1=O	MT stabilizer 26.3 (no result: bCat nuc transl)
COc1ccc(NC(=O)c2ccc(S(=O)(=O)N(C)C)cc2)cc1	none
S=C(c1cn(CCOc2ccccc2)c2ccccc12)N1CCCC1	Lmaj promast 98, HSV replic up inconclusive
COc1cc2nc(NC(=O)c3ccc(Cl)cc3)[nH]c(=O)c2cc1OC	Lmaj promast 60.0
Brc1cc2c(cc1/C=N/Nc1nc(N3CCCC3)nc(N3CCOCC3)n1)OCO2	none (no result: bCat nuc transl)
O=[N+]([O-])c1ccccc1CNC(Cc1ccccc1)c1ccccc1 (centres undefined)	Lmaj promast 90 (no result: bCat nuc transl)
CCCCCNC(=O)C1CC=CCC1C(=O)O (centres undefined)	none
O=C(COC(=O)c1ccc([N+](=O)[O-])s1)NC(=O)NCc1ccccc1	Lmaj promast 93
COc1ccc(-c2cc(C(=O)N3CCN(c4ccccc4)CC3)c3ccccc3n2)cc1	bCat nuc transl 113, MT stabilizer 17
CSc1ccc(/C=N/NC(=O)c2ccccc2Cl)cc1	MT stabilizer 15.3
Cc1ccccc1NC(=O)c1oc(=O)c2ccccc2c1-c1ccccc1	none
CCCC(=O)NC(NC(=S)Nc1ccc(N=Nc2ccccc2)cc1)C(Cl)(Cl)Cl (centres undefined)	Lmaj promast 57
N#Cc1c(-c2ccccc2)nc(N2CCOCC2)[nH]c1=O	none
CSc1nnc(-c2sc3cc(C(F)(F)F)cnc3c2-c2ccccc2)n1C	MT stabilizer 40 (no result: bCat nuc transl)
CCOc1ccccc1C1CC(=O)Nc2cc3c(cc21)OCO3 (centres undefined)	MT stabilizer 29.3
O=C(CCc1nc(-c2ccccc2F)no1)NCCc1ccccc1Cl	none
S=C1SCN(Cc2cccnc2)CN1Cc1ccccc1	Lmaj promast 72
CCc1ccc(NC(=S)NC2CC3CCCC(C2)N3Cc2ccccc2)cc1 (centres undefined)	Lmaj promast 95
Cc1cccc(-n2c(SCC(=O)NCc3ccco3)nc3ccccc3c2=O)c1	none
O=C(CSc1nc2ccccc2[nH]1)NCCc1ccc(Cl)cc1	Lmaj promast 56.1
Cc1nc(-c2ccccc2)nc2[nH]c(-c3ccccc3)cc(=O)c12	none (no result: bCat nuc transl)
Cc1nnc(-c2ccccc2)o1	none (no result: Lmaj promast, MT stabilizer)
Cc1ccc(CNC(=O)CCCCCNc2nc(=S)[nH]c3ccccc23)cc1	none
O=C(COC(=O)/C=C/c1nc2ccccc2s1)Nc1cccc2ccccc12	none (no result: bCat nuc transl)
CC(C)NC(=O)c1ccccc1NC(=O)C1COc2ccccc2O1 (centres undefined)	Lmaj promast 54.9
COCCN(C(=S)Nc1cc(C)ccc1C)C(C)c1cccnc1 (centres undefined)	Lmaj promast 95
Cc1ccc(NC(=O)CCN2CCN(CCO)CC2)cc1Br	none (no result: HSV replic up)
COc1ccc(-c2csc(N3C(=O)C4C5c6ccccc6C(c6ccccc65)C4C3=O)n2)cc1 (centres undefined)	Lmaj promast 60
C=CCn1c(SCc2csc(C)n2)nc2sc3c(c2c1=O)CCC(C)C3 (centres undefined)	MT stabilizer 26
COCCNc1nnnc2c1sc1nc(N3CCOCC3)c3c(c12)CCCC3	Lmaj promast 62
CCCCOc1cc(=O)[nH]c(=O)[nH]1	none
CCC(NC(=O)N(Cc1ccccc1)Cc1ccc2c(c1)OCO2)(C(F)(F)F)C(F)(F)F	Lmaj promast 67
COc1ccc(NC(=O)Cn2cnc3c(cnn3C(C)(C)C)c2=O)cc1OC	none
